Assay results of several laboratories.
Protocols differ between the studies behind these lines.
Target: Angiopoietin-1 receptor (TEK, Homo sapiens, UniProt Q02763)

CC#CC(=O)N1CCC[C@H]1c1nc(-c2ccc(C(=O)Nc3ccccn3)cc2)c2c(N)nccn12 — inhibition (enzyme activity, inhibitor; 1 µM): 0%
CCCCC(=O)Nc1ccc(-c2ccc3ncn(CCC)c(=O)c3c2)cn1 — remaining binding (binding, competition with immobilised ligand; 0.5 µM): 94%
C=CC(=O)N1CCC([C@@H]2CCNc3c(C(N)=O)c(-c4ccc(Oc5ccccc5)cc4)nn32)CC1 — inhibition (cell-free assay; 1 µM): 0%
N#Cc1ccc(NC(=O)Nc2ccccc2)cc1 — remaining binding (cell-free assay, competition with immobilised ligand; 25 µM): 98%
C[C@H]1CC[C@H](n2c3cnccc3c3cnc(Nc4ccc5c(n4)CCN(C(=O)CO)C5)nc32)CC1 — remaining binding (cell-free assay, competition with immobilised ligand; 1 µM): 92%
C#Cc1cnc(Nc2ccnc(CO)c2)nc1Nc1ccccc1S(C)(=O)=NC#N (centres unmarked) — remaining signal (cell-free assay; 1 µM): 46%
COc1ccc2oc(-c3ccc4nc(N)oc4c3)c/c(=N\c3ccccc3NC(=O)CCN)c2c1 — remaining signal (cell-free assay; 1 µM): 87%
COc1ccc2[nH]c3c4[nH]c5ccc(OC)cc5c4c4c(c3c2c1)C(=O)NC4=O — remaining binding (binding, competition with immobilised ligand; 1 µM): 100%
